Test results published in ChEMBL document CHEMBL4334552, “Discovery of BMS-986260, a Potent, Selective, and Orally Bioavailable TGFβR1 Inhibitor as an Immuno-oncology Agent” (ACS Med Chem Lett, 2020).
pIC50, pKi: −log10 of the molar value. In brackets after ≈: the same amount, converted by molar mass. Activity calls are given as the source filed them. The calls are words filed in the database; no cut-off is given here.

Assays:
Cytochrome P450 3A4 = Cytochrome P450 3A4 (Homo sapiens, UniProt P08684); assay: Induction of recombinant CYP3A4 (unknown origin) up to 24 microM; assay type: ADME; details: recombinant enzyme
[1] = Volume of distribution at steady state in Beagle dog at 1 mg/kg, iv; assay type: ADME, organism-based, Canis lupus familiaris; details: in vivo, read-out: Vdss
Outline: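 Male Beagle dogs (n = 2) were pretreated with pentagastrin and dosed iv at 1 mg/kg and po at 5 mg/kg. The oral vehicle was 5% ethanol, 45% PEG400 and 50% 25 mM acetate buffer pH 4.0. The iv vehicle was 5:45:50 EtOH/PEG400/saline at 1 mL/kg.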

Cytochrome P450 2C9 = Cytochrome P450 2C9 (Homo sapiens, UniProt P11712); assay: Induction of recombinant CYP2C9 (unknown origin) up to 24 microM; assay type: ADME; details: recombinant enzyme
[2] = Cardiovascular toxicity in rat 1 mg/kg, po dosed every 3 days on and 4 days off treatment regime for 1 month; assay type: organism-based; details: in vivo
[3] = MRT in Sprague Dawley rat at 5 mg/kg, iv; assay type: ADME, organism-based; details: in vivo
Outline: (§1)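 Male Sprague–Dawley rats (n = 3) received a PEG400 solution iv at 5 mg/kg and po at 10 mg/kg.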

[4] = Cardiovascular toxicity in dog assessed as valvulo-pathy at 5 mg/kg, po for 10 days; assay type: organism-based, Canis lupus familiaris; details: in vivo, 240 h
Outline: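 Exploratory toxicology studies of 10 days with daily oral dosing in rats and dogs. Cardiovascular findings, including valvulopathy and aortic pathology, were assessed.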

[5] = Total AUC in Sprague Dawley rat at 10 mg/kg, po; assay type: ADME, organism-based; set-up: dose 10 mg/kg, route oral, time AUCmax; details: in vivo; outline: as §1
MC-38 [6] = assay: Antitumour activity against mouse MC38 cells allografted in C57Bl/6 mouse assessed as tumour growth upto 15 mg/kg, po qd for 28 days by digital caliper analysis; assay type: functional, organism-based
Outline: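 C57/BL6 mice bearing subcutaneous right-flank MC38 tumors (0.1 mL of 1 × 10^7 cells/mL) were randomized at about 100 mm3. Monotherapy was given orally once daily for 28 days at up to 15 mg/kg.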

TGF-beta receptor type-1 [7] = biological target: T1, TGF-beta receptor type-1 (Mus musculus, UniProt Q64729); assay: Inhibition of TGFBR1 in mouse biochemical assay assessed as apparent inhibition constant; details: read-out: Ki(app)
T1 sequence (Q64729 whole entry): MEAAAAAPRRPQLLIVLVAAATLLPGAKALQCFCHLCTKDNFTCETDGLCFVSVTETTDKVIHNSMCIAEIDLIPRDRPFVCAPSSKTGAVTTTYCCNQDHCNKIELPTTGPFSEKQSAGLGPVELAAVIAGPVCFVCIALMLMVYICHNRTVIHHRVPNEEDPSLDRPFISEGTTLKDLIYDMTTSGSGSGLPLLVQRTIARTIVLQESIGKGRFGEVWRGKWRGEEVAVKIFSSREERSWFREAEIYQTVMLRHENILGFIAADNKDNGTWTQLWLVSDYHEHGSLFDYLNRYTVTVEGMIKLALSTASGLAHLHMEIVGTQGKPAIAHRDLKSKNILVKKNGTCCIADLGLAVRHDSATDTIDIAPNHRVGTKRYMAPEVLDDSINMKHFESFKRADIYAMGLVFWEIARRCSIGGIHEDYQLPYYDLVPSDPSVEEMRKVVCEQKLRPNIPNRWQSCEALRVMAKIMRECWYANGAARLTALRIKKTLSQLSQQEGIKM

TGF-beta receptor type-1 [8] = biological target: T2, TGF-beta receptor type-1 (Homo sapiens, UniProt P36897); assay: Inhibition of TGFBR1 in TGFbeta-stimulated human NHLF cells assessed as reduction in SMAD2 nuclear translocation
T2 sequence (P36897 whole entry): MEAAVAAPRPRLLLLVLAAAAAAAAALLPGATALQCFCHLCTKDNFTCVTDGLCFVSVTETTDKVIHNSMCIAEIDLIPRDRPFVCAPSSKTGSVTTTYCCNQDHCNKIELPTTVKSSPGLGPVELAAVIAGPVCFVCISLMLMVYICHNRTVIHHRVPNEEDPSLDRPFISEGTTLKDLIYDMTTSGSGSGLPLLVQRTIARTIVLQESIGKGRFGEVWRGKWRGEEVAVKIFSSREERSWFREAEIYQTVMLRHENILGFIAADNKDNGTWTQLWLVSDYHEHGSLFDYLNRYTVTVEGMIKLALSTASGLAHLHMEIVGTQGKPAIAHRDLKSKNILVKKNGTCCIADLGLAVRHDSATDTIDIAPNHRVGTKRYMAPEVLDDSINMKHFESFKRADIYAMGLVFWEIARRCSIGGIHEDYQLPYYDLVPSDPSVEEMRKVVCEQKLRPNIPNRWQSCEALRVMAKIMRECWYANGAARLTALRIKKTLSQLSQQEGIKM

[9] = Tmax in Sprague Dawley rat at 10 mg/kg, po; assay type: ADME, organism-based; details: in vivo; outline: as §1
MC-38 [10] = assay: Antitumour activity against mouse MC38 cells allografted in C57Bl/6 mouse assessed as reduction in tumour growth at 3.75 to 15 mg/kg, po qd for 28 days cotreated with anti-PD1 at 10 mg/kg, ip every 4 days for 3 doses measured for ten doubling times after cessation of treatment by digital caliper analysis; assay type: functional, organism-based
Outline: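 C57/BL6 mice received 0.1 mL of MC38 cells (1 × 10^7 cells/mL) subcutaneously in the right flank. Mice were randomized at about 100 mm3, typically day 5. Oral dosing was once daily for 28 days at 3.75, 7.5 or 15 mg/kg. Anti-PD-1 was given at 10 mg/kg IP every 4 days for three doses. Isotype IgG1 MOPC-21 served as control on the same schedule.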

[11] = Oral bioavailability in Sprague Dawley rat at 10 mg/kg; assay type: ADME, organism-based; details: in vivo; outline: as §1
[12] = Half life in rat liver microsomes in presence of NADPH; assay type: ADME, Microsome
PXR = biological target: T3, PXR (Homo sapiens, UniProt O75469); assay: Activation of PXR (unknown origin) relative to control
T3 sequence (O75469 whole entry): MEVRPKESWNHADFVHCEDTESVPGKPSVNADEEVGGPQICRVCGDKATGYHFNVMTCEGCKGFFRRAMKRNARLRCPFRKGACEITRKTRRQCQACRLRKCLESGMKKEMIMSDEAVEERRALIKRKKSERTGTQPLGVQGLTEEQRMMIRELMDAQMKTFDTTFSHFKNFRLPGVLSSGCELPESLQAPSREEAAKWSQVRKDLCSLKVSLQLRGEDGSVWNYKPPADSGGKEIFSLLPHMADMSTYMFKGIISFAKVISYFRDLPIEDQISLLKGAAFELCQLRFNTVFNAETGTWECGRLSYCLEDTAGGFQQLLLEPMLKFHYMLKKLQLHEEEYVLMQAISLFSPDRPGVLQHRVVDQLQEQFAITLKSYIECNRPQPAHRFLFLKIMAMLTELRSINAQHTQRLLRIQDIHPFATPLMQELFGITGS

[13] = Aqueous solubility of the compound at pH 6.5; assay type: physicochemical; details: aqueous solution, read-out: solubility
Phosphodiesterase 4 = Phosphodiesterase 4 (Homo sapiens, UniProt P27815+Q08499+Q07343+Q08493); assay: Inhibition of PDE4 (unknown origin) by HTRF assay; assay type: protein assay
[14] = Volume of distribution at steady state in Balb/C mouse at 5 mg/kg, iv; assay type: ADME, organism-based; details: in vivo, read-out: Vdss
Outline: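 Male Balb/C mice (n = 3) dosed iv at 5 mg/kg and po at 10 mg/kg. Vehicle was 70% 25 mM acetate buffer pH 4.0, 5% ethanol and 25% PEG 400.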

[15] = Half life in dog liver microsomes in presence of UGT/UDPGA; assay type: ADME, Canis lupus familiaris, Microsome

Cytochrome P450 3A4, sequence (P08684 whole entry): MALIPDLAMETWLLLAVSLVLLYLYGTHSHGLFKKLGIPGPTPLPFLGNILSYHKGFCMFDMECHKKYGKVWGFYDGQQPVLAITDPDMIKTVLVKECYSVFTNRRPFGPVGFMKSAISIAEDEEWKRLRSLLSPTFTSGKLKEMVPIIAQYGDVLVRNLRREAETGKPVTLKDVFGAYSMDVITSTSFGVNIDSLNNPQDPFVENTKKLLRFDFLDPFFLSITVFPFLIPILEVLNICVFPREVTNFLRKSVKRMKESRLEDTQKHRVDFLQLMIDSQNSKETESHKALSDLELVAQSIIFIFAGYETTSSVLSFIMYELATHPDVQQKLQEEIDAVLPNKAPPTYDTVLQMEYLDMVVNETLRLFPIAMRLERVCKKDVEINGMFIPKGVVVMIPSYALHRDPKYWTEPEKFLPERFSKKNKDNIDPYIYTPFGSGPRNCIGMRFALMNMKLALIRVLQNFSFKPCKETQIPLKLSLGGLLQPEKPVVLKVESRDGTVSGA
Cytochrome P450 2C9, sequence (P11712 whole entry): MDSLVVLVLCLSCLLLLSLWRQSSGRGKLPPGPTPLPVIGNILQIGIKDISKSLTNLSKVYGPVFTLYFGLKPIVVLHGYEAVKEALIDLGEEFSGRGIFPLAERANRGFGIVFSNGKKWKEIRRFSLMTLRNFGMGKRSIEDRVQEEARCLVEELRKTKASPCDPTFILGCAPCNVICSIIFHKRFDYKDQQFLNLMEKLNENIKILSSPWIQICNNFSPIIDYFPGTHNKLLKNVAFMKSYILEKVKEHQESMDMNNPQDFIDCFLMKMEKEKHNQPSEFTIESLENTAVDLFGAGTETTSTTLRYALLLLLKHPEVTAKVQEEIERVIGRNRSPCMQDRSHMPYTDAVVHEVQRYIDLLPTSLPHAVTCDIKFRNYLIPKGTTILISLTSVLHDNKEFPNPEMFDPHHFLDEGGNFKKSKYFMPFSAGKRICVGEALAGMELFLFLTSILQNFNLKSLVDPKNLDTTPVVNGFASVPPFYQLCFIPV

Activity (Cytochrome P450 3A4): Not Active
Vd [1]: 1.1 L/kg
Activity (Cytochrome P450 2C9): Not Active
MRT [3]: 7.2 h
AUC [5]: 90.8 µM·h
pKi (TGF-beta receptor type-1 [7]): 8.85
pIC50 (TGF-beta receptor type-1 [8]): 6.72
Tmax [9]: 1.1 h
bioavailability [11]: > 100%
half-life [12]: 0.833 h
Emax (PXR): 44%
solubility [13]: 47 µg/mL (≈ 123 µM)
IC50 (Phosphodiesterase 4): 11000 nM
Vd [14]: 4.5 L/kg
half-life [15]: 1.53 h
Structure (SMILES): N#Cc1cnc2ccc(-c3c(-c4ccc(F)c(Cl)c4)ncn3CCO)nn12
Activity [2]: Non-Toxic
Activity [4]: Toxic
inhibition (MC-38 [6]): inactive
inhibition (MC-38 [10]): Active
